# Results from PubChem BioAssay.
# This is one part of the list. Unmarked numbers belong to inactive results. Activity calls are given as the source filed them.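 Rule for the calls, unless noted: active = mean activation over triplicate wells above the hit cutoff derived from the earlier primary screen (cut at about 11% in these data); inactive = the rest.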
# Legend:
# [1] = system: DAF-12 nuclear receptor (Heterodera glycines), GAL4-LBD fusion; assay: hgDAF-12 GAL4 fusion reporter activation, retest – cell-based, luminescence, HEK293, GAL4-LBD fusion, confirmation (AID 743050); details: HEK293 GAL4-hgDAF12 luciferase reporter, agonist mode; at 6.8 µM; hits give high values; percent of butyrate response;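 note: 0% = DMSO low control and 100% = 2 mM sodium butyrate high control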
# [2] = target: Oxysterols receptor LXR-beta (Homo sapiens) (UniProt P55055); assay: nonspecific reporter activation via LXR – cell-based, luminescence, HEK293, H. glycines campaign, counter-screen for hgDAF-12 agonist project, confirmation (AID 743051;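 active = mean activation of the triplicate above a set limit carried over from the primary screen, none filed active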); details: HEK293 Gal4-LXR luciferase reporter, 24 h; at 6.8 µM; hits give high values
# Sequence of Oxysterols receptor LXR-beta (Homo sapiens) (P55055 whole entry, looked up, the tested form may be a part): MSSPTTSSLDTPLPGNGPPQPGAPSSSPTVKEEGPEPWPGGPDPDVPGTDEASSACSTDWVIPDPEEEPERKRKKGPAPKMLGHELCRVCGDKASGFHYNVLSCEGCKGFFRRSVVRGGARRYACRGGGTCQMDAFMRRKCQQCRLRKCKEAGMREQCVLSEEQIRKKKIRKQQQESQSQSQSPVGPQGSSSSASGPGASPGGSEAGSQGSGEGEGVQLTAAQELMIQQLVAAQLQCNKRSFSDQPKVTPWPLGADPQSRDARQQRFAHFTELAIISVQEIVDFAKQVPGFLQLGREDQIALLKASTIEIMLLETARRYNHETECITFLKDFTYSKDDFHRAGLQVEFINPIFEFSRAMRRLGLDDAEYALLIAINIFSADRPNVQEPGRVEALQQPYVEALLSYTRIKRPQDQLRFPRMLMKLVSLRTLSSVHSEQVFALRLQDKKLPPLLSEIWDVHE
# Outline: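 System: Gal4-LXR luciferase reporter HEK293 cells / Compound: single nominal test compound dose of 6.8 µM / Times: 24 h exposure, 37 °C / Technique: One-Glo luminescence after 15 min / Read-out basis: % activation versus DMSO and positive controls / Benchmarks: DMSO low control, 0.68% final / Replication: n 3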
# [3] = target: Galanin receptor type 2 (Homo sapiens) (UniProt O43603); assay: blockers of human galanin receptor 2 – cell-based, confirmation (AID 866; in the data active = inhibition above about 27%;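 note: cells stimulated with galanin at about its EC80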); details: GALR2-expressing cells, antagonist mode, at 4 µM, hits give high values
# Sequence of Galanin receptor type 2 (Homo sapiens) (O43603 whole entry, looked up): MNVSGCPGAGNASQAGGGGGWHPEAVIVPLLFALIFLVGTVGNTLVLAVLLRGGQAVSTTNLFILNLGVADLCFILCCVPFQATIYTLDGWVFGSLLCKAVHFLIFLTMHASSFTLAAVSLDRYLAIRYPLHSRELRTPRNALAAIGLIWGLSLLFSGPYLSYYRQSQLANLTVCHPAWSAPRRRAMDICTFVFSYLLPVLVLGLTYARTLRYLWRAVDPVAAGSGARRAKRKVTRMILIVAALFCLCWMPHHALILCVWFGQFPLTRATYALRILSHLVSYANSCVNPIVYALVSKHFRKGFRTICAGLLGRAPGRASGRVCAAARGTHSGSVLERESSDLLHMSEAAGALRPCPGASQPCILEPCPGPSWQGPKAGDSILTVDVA
# [4] = nonspecific BLA reporter inhibition – CHO NFAT-bla cells, FRET readout, counter-screen for GALR2 antagonist project, confirmation (AID 867;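 active = inhibition above the mean inhibition across tested compounds plus 3 SD, cut at about 27% in these data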;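 note: 0% = 500 nM thapsigargin stimulated wells and 100% = unstimulated BSA only wells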); details: beta-lactamase FRET, thapsigargin-stimulated, at 4.2 µM, hits give high values
Compound,activation [1],activation [2] [%],inhibition [3],inhibition [4]
CC(=O)Nc1ccc(-c2nc3ccccc3o2)cc1,17% (active),0.95,,
O=C(NCCCN1CCOCC1)c1cc(-c2ccccc2F)no1,11.6% (active),0.17,,
N#CC1(Nc2ccc(-c3ccc(Cl)cc3)cc2)CCCC1,8.29%,0.34,,
COC(=O)c1sc(NC(=O)c2ccc(OC)cc2OC)nc1C,7.02%,1.05,,
Cc1cnc(NC(=O)c2ccccn2)s1,15.6% (active),0.63,,
Cn1c(-c2ccc(C(=O)c3ccccc3)s2)nc2ccccc21,17.6% (active),0.88,,
O=C(Nc1ccc(Cl)c(Cl)c1)c1ccccc1NC(=O)C1CC=CCC1C(=O)O (stereo unspecified),10.2%,0.27,,
O=C(CCSc1ccccc1)N1CCN(c2ccccc2F)CC1,14.2% (active),0.48,,
COc1ccc(-c2cn3cccnc3n2)cc1,9.37%,0.23,,
COc1ccc(-c2cn3ccsc3n2)cc1,16.3% (active),0.84,,
O=C(NC1CCC1)c1ccc(C#CC2CC2)cn1,13.4% (active),0.57,,
Cc1cnc(C(=O)N2CCCC(C(=O)c3ccc(C(F)(F)F)cc3)C2)cn1 (stereo unspecified),4.5%,0.17,,
O=C(CSC(=S)N1CCCCC1)c1c(F)cccc1F,13.4% (active),0.64,,
CC(C)(C)c1csc(NC2=NS(=O)(=O)c3ccccc32)n1,15.4% (active),0.75,,
Cc1ccccc1Nc1nc(-c2cccnc2)cs1,16.4% (active),0.7,,
N/C(=N\OC(=O)CCC1CCCCC1)c1ccccn1,12.3% (active),0.49,,
Clc1ccc2nc(CSc3ccccc3)cn2c1,13.2% (active),0.71,,
CN(C)S(=O)(=O)c1ccc2oc(SCC(=O)Nc3ccccc3F)nc2c1,15.5% (active),0.66,,
CC(=O)c1cc(C#N)c(SCC(=O)C(C)(C)C)nc1C,14.8% (active),0.48,,
O=C(c1cnn2ccccc12)N1CCc2ccccc21,13.2% (active),0.43,,
S=C(c1ccc(-c2ccccc2)o1)N1CCCCC1,16.1% (active),0.73,,
Cc1ccc(C(=O)Nc2ccc(C)c(S(=O)(=O)N(C)C)c2)s1,11.2% (active),0.45,,
Cc1cc(O)c(NC(=O)c2ccc(C)c([N+](=O)[O-])c2)cc1C,10%,0.55,,
COc1ccc(NC(=S)N2N=CCC2c2ccccc2)cc1 (stereo unspecified),13.8% (active),0.76,,
CC(/C=N/NC(=O)c1cc(-c2ccc3ccccc3c2)n[nH]1)=C\c1ccco1,1.68%,0.14,,
Oc1cccc2cc(-c3ccncc3)cnc12,5.92%,0.18,,

Compound,activation [1],activation [2] [%],inhibition [3],inhibition [4]
CCOc1ccc(OCc2cccc(C(=O)N(CC)CC)c2)cc1,19.5% (active),0.78,,
O=C(NCCc1c[nH]c2ccccc12)c1cc2ccccc2oc1=O,13.4% (active),0.56,,
CC(C)c1cc(C(N)=O)c(NC(=O)c2cccc(COc3ccc(Br)cc3)c2)s1,14% (active),0.51,,
Cc1cccc(NC(=S)NC(=O)c2ccc(Br)o2)c1,11.1% (active),0.48,,
CC(C)(C)c1ccc(/C=C/C(=O)Nc2ncccn2)cc1,14.8% (active),0.79,,
CC(C)n1c(=O)[nH]c2cc(C(=O)Nc3ccccc3)ccc21,5.08%,0.17,,
COc1ccc(C(=O)O/N=C(\N)c2ccccn2)cc1[N+](=O)[O-],15% (active),0.59,,
O=[N+]([O-])c1cc(S(=O)(=O)N2CCCC2)ccc1NN=C1CCCC1,-0.65%,-0.04,,
Cc1ccc2nc(-c3ccc(SCC(=O)Nc4cc(C)on4)nc3)[nH]c2c1,15.6% (active),0.54,,
O=C(Nc1ccc(C2CC2(Cl)Cl)cc1)c1cccc([N+](=O)[O-])c1 (stereo unspecified),15.2% (active),0.56,,
O=C(NNC(=O)c1ccc(Cl)cc1Cl)c1cccs1,9.02%,0.37,,
O=C(NN=Cc1ccc2c(c1)CCC2)c1ccccc1O,10.4%,0.3,,
FC(F)(F)c1cnc(Oc2ccccc2-c2nnc(-c3ccc(Cl)cc3)o2)c(Cl)c1,,,3.44%,8.76%
Cc1ccc(NC(=O)c2ccco2)cc1,11.2% (active),0.49,,
Cc1ccc(C(=O)NNc2ncnc3ccccc23)cc1,9.47%,0.43,,
COc1ccc(/C=C2/CCCc3ccccc3C2=O)cc1,18.7% (active),0.78,,
COC(=O)N/N=C/c1cn(CCCOc2ccc(C)cc2)c2ccccc12,6.55%,0.17,,
c1ccc(-c2nnc(SCc3nc4ccccc4[nH]3)o2)cc1,,,13.7%,5.82%
Fc1ccccc1-c1cc2cc3c(cc2cn1)OCO3,18.4% (active),0.79,,
O=C(Nc1ccccc1)c1ccc2c(c1)OCCCO2,19.7% (active),1.02,,
Cc1ccn(-c2cccc(-n3ccc(C)n3)n2)n1,15.2% (active),0.61,,
COc1ccc(CNC(=O)COc2ccccc2C(=O)c2cnn(-c3ccccc3)c2)cc1OC,10.3%,0.65,,
O=C(Nc1cccc(O)c1)c1ccc(C(=O)c2ccccc2)o1,12.2% (active),0.51,,
Cc1cccc(N(CC(=O)Nc2ccc(-c3nc4ccc(C)cc4s3)cc2)S(C)(=O)=O)c1,19.8% (active),0.65,,
CNS(=O)(=O)c1ccc(NC(=O)Nc2ccc3c(c2)OCO3)cc1,13.2% (active),0.5,,
O=[N+]([O-])c1ccc2c(c1)Nc1nc3ccccc3nc1N2,25.8% (active),1.35,,

Compound,activation [1],activation [2] [%],inhibition [3],inhibition [4]
CSc1ccc(/C=N/NC(=O)c2cccc(Cl)c2)cc1,14.8% (active),0.56,,
CCCNC(=O)c1c(Cl)cnn1-c1ccc(C)cc1,9.95%,0.55,,
O=C(NCCOc1ccccc1)c1ccccc1F,12.7% (active),0.64,,
Cc1cc(-c2n[nH]c(=S)n2/N=C/C(Br)=C/c2ccccc2)n[nH]1,,,44.1% (active),20.9%
Cc1cccc(NC(=O)/C=C/c2ccc3c(c2)OCO3)n1,18.1% (active),0.84,,
Cc1ccc(NC(=O)c2sccc2C)cc1[N+](=O)[O-],11% (active),0.43,,
COc1ccc(/C=C/C(=O)Nc2ccc(C34CC5CC(CC(O)(C5)C3)C4)cc2)cc1OC,,,43.6% (active),21.4%
CC(=O)c1ccccc1NC(=O)COC(=O)C1COc2ccccc2O1 (stereo unspecified),-0.02%,0.04,,
O=C(Nc1ncccc1O)c1ccc(S(=O)(=O)N2CCCC2)cc1,14.2% (active),0.03,,
O=C(Nc1ccc2ccccc2c1[N+](=O)[O-])c1ccccc1,17.7% (active),0.89,,
O=C(CNC(=O)OCc1ccccc1)Oc1cc2oc(=O)cc(-c3ccccc3)c2cc1Cl,,,33.2% (active),37% (active)
O=C(NCCOc1ccccc1)c1ccccc1,13.3% (active),0.69,,
COc1cccc(/C=C/C(=O)Nc2ccc3c(c2)OCCO3)c1,12.4% (active),0.69,,
c1ccc(CN=C2Nc3ccccc3CS2)nc1,12.9% (active),0.55,,
CC(C)C(=O)Nc1cccc(C(=O)Nc2ccc3c(c2)OCO3)c1,14.1% (active),0.72,,
Fc1ccc2[nH]c3c(N4CCN(Cc5ccc6c(c5)OCO6)CC4)ncnc3c2c1,,,50.2% (active),24.3%
O=C(/C=C/Sc1ncn[nH]1)c1ccc(Cl)cc1,,,50.7% (active),17%
O=C(NC1CCCC1)c1cc(-c2ccccc2)on1,37.1% (active),0.75,,
COc1ccc(C)cc1NC(=O)c1[nH]c(C)c(C(C)=O)c1C,,,22.8%,4.72%
C/C(=N\NC(=O)OC(C)(C)C)c1ccc[nH]1,13.8% (active),0.45,,
COc1ccc(Nc2ccc3ccccc3c2)cc1,13% (active),0.53,,
CC1CCCN(c2ccc(C(=O)NCCc3ccccc3)cn2)C1 (stereo unspecified),14.6% (active),0.64,,
COCC(C)NC(=O)c1ccc(Cl)c(Cl)c1 (stereo unspecified),,,10.6%,4.96%
COc1ccc(NC(=O)c2ccc(OC)cc2)cc1,15.9% (active),0.75,,
COc1ccc(NC(=O)Nc2ccc3nsnc3c2)cc1,13.8% (active),0.54,,
O=C(NC(=S)NC1CCCCC1)c1ccc(Cl)cc1,11.3% (active),0.45,,
